In ChEMBL document CHEMBL1138867, “Design, synthesis, potency, and cytoselectivity of anticancer agents derived by parallel synthesis from alpha-aminosuberic acid” (J Med Chem, 2006):

Assays:
MM96L [1] = test: Induction of histone H4 acetylation in human MM96L cells; type: functional, cell-based
How it was run: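 MM96L melanoma cells were exposed for 8 h to 0.05, 0.5 or 5 µg/mL compound, with DMSO vehicle and untreated controls. Histones were extracted and resolved by TAU gel electrophoresis to separate non-, mono-, di-, tri- and tetra-acetylated histone H4.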

NFF [2] = test: Antiproliferative activity against human NFF cells; type: functional, cell-based
How it was run: (§1)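 Cells cultured in RPMI 1640 with 10% heat-inactivated FCS, 3 mM HEPES, 5% CO2, 37 °C; NFF are primary neonatal foreskin fibroblasts. Cells were seeded at 5 × 10^3/well and left to adhere overnight. They were exposed to compound for 24 h, then the medium was replaced and cells grown a further 72 h. Survival was read by SRB staining at 564 nm, giving IC50.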

MM96L [3] = test: Antiproliferative activity against human MM96L cells; type: functional, cell-based; how it was run: as §1
[4] = Antiproliferative activity against human MM229 cells; type: functional, cell-based; how it was run: as §1
[5] = Antiproliferative activity against human MM329 cells; type: functional, cell-based; how it was run: as §1
[6] = Antiproliferative activity against human MM470 cells; type: functional, cell-based; how it was run: as §1
[7] = Antiproliferative activity against human MM604 cells; type: functional, cell-based; how it was run: as §1
[8] = Antiproliferative activity against human Mel RM cells; type: functional, cell-based; how it was run: as §1
[9] = Antiproliferative activity against human Mel FH cells; type: functional, cell-based; how it was run: as §1
SK-MEL-28 = test: Antiproliferative activity against human SK-Mel-28 cells; type: functional, cell-based; how it was run: as §1
DO4 = test: Antiproliferative activity against human DO4 cells; type: functional, cell-based; how it was run: as §1
[10] = Antiproliferative activity against human D14 cells; type: functional, cell-based; how it was run: as §1
[11] = Antiproliferative activity against human D11 cells; type: functional, cell-based; how it was run: as §1
[12] = Antiproliferative activity against human D17 cells; type: functional, cell-based; how it was run: as §1
[13] = Antiproliferative activity against human LSP M2 cells; type: functional, cell-based; how it was run: as §1
[14] = Antiproliferative activity against human AF6 cells; type: functional, cell-based; how it was run: as §1
[15] = Antiproliferative activity against human AO7 RM cells; type: functional, cell-based; how it was run: as §1
A2058 = test: Antiproliferative activity against human A2058 cells; type: functional, cell-based; how it was run: as §1
HeLa = test: Antiproliferative activity against human HeLa cells; type: functional, cell-based; how it was run: as §1
NFF [16] = test: Selectivity index, IC50 for MM229 over IC50 for NFF cells; type: functional, Homo sapiens
How it was run: (§2)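 Selectivity index: IC50 for normal neonatal foreskin fibroblasts (NFF) relative to IC50 for each cancer line, both from the same survival assay. Cells grown in RPMI 1640 with 10% heat-inactivated FCS at 37 °C and 5% CO2, plated at 5 × 10^3 cells/well and left to adhere overnight. Compound exposure 24 h, then removed and cells regrown 72 h in fresh medium. Fixed with methylated spirits, stained with sulforhodamine B, read at 564 nm.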

NFF [17] = test: Selectivity index, IC50 for MM329 over IC50 for NFF cells; type: functional, Homo sapiens; how it was run: as §2
NFF [18] = test: Selectivity index, IC50 for MM470 over IC50 for NFF cells; type: functional, Homo sapiens; how it was run: as §2
NFF [19] = test: Selectivity index, IC50 for MM604 over IC50 for NFF cells; type: functional, Homo sapiens; how it was run: as §2
NFF [20] = test: Selectivity index, IC50 for Mel RM over IC50 for NFF cells; type: functional, Homo sapiens; how it was run: as §2
NFF [21] = test: Selectivity index, IC50 for Mel FH over IC50 for NFF cells; type: functional, Homo sapiens; how it was run: as §2
NFF [22] = test: Selectivity index, IC50 for DO4 over IC50 for NFF cells; type: functional, Homo sapiens
NFF [23] = test: Selectivity index, IC50 for D14 over IC50 for NFF cells; type: functional, Homo sapiens
NFF [24] = test: Selectivity index, IC50 for D11 over IC50 for NFF cells; type: functional, Homo sapiens
NFF [25] = test: Selectivity index, IC50 for D17 over IC50 for NFF cells; type: functional, Homo sapiens
NFF [26] = test: Selectivity index, IC50 for LSP M2 over IC50 for NFF cells; type: functional, Homo sapiens; how it was run: as §2
NFF [27] = test: Selectivity index, IC50 for AF6 over IC50 for NFF cells; type: functional, Homo sapiens
NFF [28] = test: Selectivity index, IC50 for AO7 RM over IC50 for NFF cells; type: functional, Homo sapiens
NFF [29] = test: Selectivity index, IC50 for A2058 over IC50 for NFF cells; type: functional, Homo sapiens
NFF [30] = test: Selectivity index, IC50 for HeLa over IC50 for NFF cells; type: functional, Homo sapiens

## CN(C)c1ccc(C(=O)NC(CCCCCC(=O)NO)C(=O)NCc2ccccc2)cc1 (centres undefined)
MM96L [1]
  Activity: Dose-dependent effect
NFF [2]
  IC50: 870 nM
MM96L [3]
  IC50: 130 nM
[4]
  IC50: 600 nM
[5]
  IC50: 60 nM
[6]
  IC50: 90 nM
[7]
  IC50: 10 nM
[8]
  IC50: 950 nM
[9]
  IC50: 80 nM
SK-MEL-28
  IC50: 60 nM
DO4
  IC50: 120 nM
[10]
  IC50: 260 nM
[11]
  IC50: 300 nM
[12]
  IC50: 60 nM
[13]
  IC50: 450 nM
[14]
  IC50: 300 nM
[15]
  IC50: 180 nM
A2058
  IC50: 100 nM
HeLa
  IC50: 90 nM
NFF [16]
  Ratio IC50: 1.5
NFF [17]
  Ratio IC50: 14.5
NFF [18]
  Ratio IC50: 9.7
NFF [19]
  Ratio IC50: 87
NFF [20]
  Ratio IC50: 0.9
NFF [21]
  Ratio IC50: 10.9
NFF [22]
  Ratio IC50: 7.3
NFF [23]
  Ratio IC50: 3.3
NFF [24]
  Ratio IC50: 2.9
NFF [25]
  Ratio IC50: 14.5
NFF [26]
  Ratio IC50: 1.9
NFF [27]
  Ratio IC50: 2.9
NFF [28]
  Ratio IC50: 4.8
NFF [29]
  Ratio IC50: 8.7
NFF [30]
  Ratio IC50: 9.7
